Screening data deposited in PubChem BioAssay by several laboratories.
MEKK2 WT-MEK5 = modulators of MEK5 binding to wildtype MEKK2, primary screen, biochemical, multiplex bead flow cytometry, Alexa488-MEK5 | Mitogen-activated protein kinase kinase kinase 2 (Homo sapiens), Q9Y2U5 | Alexa488-MEK5 binding to MEKK2 WT; actives lie on both sides | binding response (% of control), % at 10 µM | hit rate 1.1% among 290,000 | AID 1531, 2009; in the data active = binding response below about 67% or above about 130%
DNA FID counter = compounds displacing fluorescent DNA intercalator, primary screen, artefact control for HCV NS3 helicase inhibitor project, biochemical, FID fluorescence. AID 1845, 2009. hit rate 0.17% among 290,000. DNA fluorescent intercalator displacement. inhibition, % at 7.9 µM; in the data active = inhibition above about 37%;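 note: higher means more ethidium bromide displaced from hairpin DNA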
MEKK2 mut-MEK5 = MEK5 binding signal on mutant MEKK2 PB1, primary screen, biochemical, multiplex bead flow cytometry, Alexa488-MEK5 | Alexa488-MEK5 binding to MEKK2 mutant | percent response, % at 10 µM | hit rate 0.35% among 290,000 | AID 1530, 2009; in the data active = percent response above about 24%, passing the limit was not always enough
MEKK3 PB1 HTS = modulators of MEKK3-MEK5 PB1 binding, primary screen, biochemical, wildtype MEKK3, multiplex bead flow cytometry, Alexa488-MEK5; hit rate 1.4% among 290,000; bead-based flow cytometry, Alexa488-MEK5 binding to MEKK3; actives lie on both sides; 0 = blocked by unlabeled MEK5, 100 = vehicle; AID 1529, 2009; binding response (% of control), % at 10 µM; Mitogen-activated protein kinase kinase kinase 3 (Homo sapiens), Q99759;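 active = binding response more than 3 SD above or below the average of its plate-row segment, actives on both sides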;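 note: Alexa488 bead fluorescence after subtracting the streptavidin-only scavenger bead signal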
Target sequence (Q99759 whole entry, looked up): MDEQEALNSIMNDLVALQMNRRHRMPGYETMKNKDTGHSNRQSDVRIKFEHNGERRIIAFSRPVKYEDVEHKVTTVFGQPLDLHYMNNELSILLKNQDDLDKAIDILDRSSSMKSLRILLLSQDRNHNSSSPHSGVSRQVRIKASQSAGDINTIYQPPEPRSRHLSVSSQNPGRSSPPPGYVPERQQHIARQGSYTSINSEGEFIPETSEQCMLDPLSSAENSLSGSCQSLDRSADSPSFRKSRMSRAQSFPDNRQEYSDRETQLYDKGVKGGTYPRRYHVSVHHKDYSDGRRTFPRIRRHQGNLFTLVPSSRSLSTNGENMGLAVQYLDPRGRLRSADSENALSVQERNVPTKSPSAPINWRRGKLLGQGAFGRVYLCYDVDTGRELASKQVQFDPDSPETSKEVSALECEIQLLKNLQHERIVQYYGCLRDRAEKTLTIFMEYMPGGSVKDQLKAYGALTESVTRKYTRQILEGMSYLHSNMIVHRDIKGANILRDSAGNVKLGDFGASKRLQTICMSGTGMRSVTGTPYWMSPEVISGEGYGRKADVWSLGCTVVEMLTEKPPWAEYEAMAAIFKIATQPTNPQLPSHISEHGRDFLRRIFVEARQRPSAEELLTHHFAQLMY
T cruzi repl = inhibitors of intracellular T. cruzi growth, primary screen, luminescence, NIH3T3 host cells | inhibition, % (concentration not given with the values) | T. cruzi beta-gal in NIH3T3, 90 h | hit rate 1.4% among 300,000;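 active = mean inhibition across valid replicates above about 55%, limit read from the data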;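 note: signal also drops with host cell toxicity which is not excluded here; higher percent means less beta-gal luminescence so fewer parasites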
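System: NIH/3T3 fibroblasts plus reporter T. cruzi. Medium: DMEM plus 2% FBS. Probe or stimulus: 5000 reporter trypomastigotes per well. Compound: single 50 nL compound addition per well in DMSO. Incubation: co-culture of at least 90 h after 3 h attachment. Detection: GalScreen β-gal luminescence, detergent lysis, 60 min. Evaluation: parasite load inhibition, %.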
HCV NS3 hel inh = inhibitors of HCV NS3 helicase, primary screen, biochemical, Cy5 molecular beacon fluorescence. Hepatitis C virus NS3 helicase. NS3 helicase DNA unwinding. hit rate 0.56% among 290,000. inhibition, % at 10.9 µM. AID 1800, 2009;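 active = inhibition above the mean of all tested compounds plus 3 SD, set per campaign, cut at about 35% in these data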
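Assay system: hepatitis C virus NS3 helicase domain fragment enzyme. Also added: annealed dual-labelled DNA beacon duplex, ATP-started. Timing: 1 h reaction at 25 °C, ATP-initiated. Technique: Cy5 fluorescence at 0 and 60 min, beacon hairpin quenching. Evaluation: % inhibition of unwinding. Replication: one well per compound.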
MEKK2wt confirm = modulators of MEK5 binding to wildtype MEKK2, confirmation, biochemical, single concentration, multiplex bead flow cytometry; hit rate 2.4% among 5,900; binding response (% of control), % at 10 µM; shares compounds with MEKK3 PB1 HTS; Alexa488-MEK5 binding to MEKK2 WT; actives lie on both sides; AID 1892, 2009; in the data active = binding response below about 16% or above about 210%; inactive = in between
MEKK2mut confirm = mutant MEKK2 PB1-MEK5 binding signal retest – biochemical, single concentration, multiplex bead flow cytometry, confirmation. shares compounds with MEKK3 PB1 HTS. AID 1893, 2009. hit rate 2% among 5,900. Alexa488-MEK5 binding to MEKK2 mutant. percent response, % at 10 µM; in the data active = percent response mostly above about 71%, no sharp cut-off; inactive = mostly below about 38%;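 note: higher means compound restores mutant binding toward wildtype level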
MEKK3-MEK5 inh = MEKK3 wild-type PB1 binding to MEK5, inhibitors, confirmation, biochemical, bead multiplex flow cytometry, single concentration, wildtype; shares compounds with MEKK3 PB1 HTS; Alexa488-MEK5 binding to MEKK3; active compounds read low; binding response (% of control), % at 10 µM; hit rate 1.8% among 5,900;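 active = binding response below 72% of control, or above a set upper limit, though filed actives all read lower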;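 note: lower values mean stronger disruption of MEK5 binding to MEKK3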
Hits are given with their value; – = inactive; ? = inconclusive; · = no result given; [ ] = another dose, or the depositor's remark. In the library only some 4.1% were active in any assay of this set; here they are far more common.

SMILES | MEKK2 WT-MEK5 | DNA FID counter | MEKK2 mut-MEK5 | MEKK3 PB1 HTS | T cruzi repl | HCV NS3 hel inh | MEKK2wt confirm | MEKK2mut confirm | MEKK3-MEK5 inh
Cc1[nH]nc2c1C(Cc1ccccc1)C(C#N)=C(N)O2 (stereo not drawn) | 3.0[inhibitor] | – | – | 2.0[inhibitor] | – | – | – | – | –
Cc1ccc2c(CC(=O)NC3CCCc4ccccc43)coc2c1 (stereo not drawn) | – | – | – | 147 | – | – | – | – | –
COC(=O)/C(N=Nc1c(C)n(C)n(-c2ccccc2)c1=O)=C(\C)O | – | – | – | 142 | – | – | – | – | –
Cc1cc(C)c(S(=O)(=O)N2CCN(CCN3C(=O)c4cccc5cccc(c45)C3=O)CC2)cc1[N+](=O)[O-] | – | – | – | – | · | – | · | · | ·
CCOC(=O)N1CCC(N2C(=O)c3ccccc3C2Nc2cc(C)cc(C)c2)CC1 (stereo not drawn) | – | – | – | 128 | – | – | – | – | –
CNC(=O)c1cn(-c2ccc(Cl)cc2)c(=O)c2ccccc12 | – | – | – | – | – | – | · | · | ·
CCCCN(C)CC(O)Cn1cc(/C=C/C(=O)c2ccc(C)cc2)c2ccccc21 (stereo not drawn) | 186.0 | – | 54.0 | – | ? | – | – | – | –
O=C(COC(=O)C1CCC(=O)N1)Nc1ccccc1Br (stereo not drawn) | – | – | – | 128.0 | – | – | – | – | –
O=C(O)COc1ccc(C(NC(=O)c2c(F)cccc2F)NC(=O)c2c(F)cccc2F)cc1 | – | – | – | – | – | – | · | · | ·
O=C(C[n+]1cc(-c2ccc(Cl)cc2)n2c1CCC2)N1c2ccccc2Sc2ccccc21 | 157.0 | – | – | – | – | – | – | – | –
O=C(C[n+]1cc(-c2ccc(Cl)c(Cl)c2)n2c1CCC2)N1c2ccccc2Sc2ccccc21 | 221.0 | – | 55.0 | – | 54.5 | – | – | – | –
COc1ccccc1/C=C/CN1CCSCC1 | – | – | – | – | – | – | · | · | ·
CCOc1ccc2ncc(C(=O)c3ccc(OC)cc3)c(N3CCN(CC)CC3)c2c1 | 499 | – | – | – | – | – | – | – | –
CCOc1ccc(CCNC(=O)COC(=O)c2cc(OC)c(OC)cc2[N+](=O)[O-])cc1OCC | · | · | · | · | – | · | · | · | ·
CCOc1cccc(OCCOCCOc2ccccc2C(C)=O)c1 | – | – | – | 193 | – | – | – | – | –
Cc1cccc2sc(N(CCCN(C)C)C(=O)c3nc4ccccc4s3)nc12 | – | – | – | 67.0[inhibitor] | – | – | – | – | –
Cc1ncc([N+](=O)[O-])n1CCO | – | – | – | – | – | – | · | · | ·
CC(=O)Nc1ccc(S(=O)(=O)NCC2CCC(C(=O)NCc3ccccc3)CC2)cc1 (stereo not drawn) | – | – | – | 138.0 | – | – | – | – | –
COc1ccc(C(=O)N(CC2CCCO2)C(C(=O)NCCC(C)C)c2ccc(C)cc2)cc1OC (stereo not drawn) | – | – | – | 132 | – | – | – | – | –
Cc1oc(C)c(C(=O)O)c1C(=O)O | – | – | – | 45[inhibitor] | – | – | – | – | –
CCCN(CCC)CC(O)Cn1cc(/C=C/C(=O)c2cccs2)c2ccccc21 (stereo not drawn) | – | – | – | – | ? | – | · | · | ·
Cc1nn(C)c(C)c1NC(=O)CSc1nc(Cc2ccccc2)nc2c1cnn2-c1ccccc1 | – | – | – | 74.0[inhibitor] | – | – | – | – | –
COc1ccc(C)cc1Nc1n[n+](-c2ccccc2)c(-c2ccc(OC)c(OC)c2OC)s1 | 149.0 | – | – | – | 55.0 | – | – | – | –
NC1=NC[C@H](Cc2ccc(O)cc2)N1CCc1cccc2ccccc12 | 152 | · | 50 | – | – | · | – | – | –
O=C(Nc1ccccc1C(=O)NCCCn1ccnc1)c1ccccc1 | – | – | – | – | – | – | · | · | ·
SMILES | MEKK2 WT-MEK5 | DNA FID counter | MEKK2 mut-MEK5 | MEKK3 PB1 HTS | T cruzi repl | HCV NS3 hel inh | MEKK2wt confirm | MEKK2mut confirm | MEKK3-MEK5 inh
O=C(c1cccc(C(F)(F)F)c1)C1CCCN(C(=O)CCn2cnnn2)C1 (stereo not drawn) | – | – | – | – | – | – | · | · | ·
CCN1CCN(c2cc(C)c3cc(NC(=O)Cc4ccc(OC)c(OC)c4)ccc3n2)CC1 | – | – | 26 | – | – | – | – | – | –
CC1(C)CC(NC(=S)Nc2ccc(S(N)(=O)=O)cc2)CC(C)(C)N1 | – | – | – | 134 | – | – | – | – | –
COc1ccc(N2CCN(C(=O)NC3CCCCC3)CC2)cc1 | – | – | – | 77.0[inhibitor] | – | – | – | – | –
COc1ccc(S(=O)(=O)NCCc2nnc3ccc(SCC(=O)Nc4nc(C)cs4)nn23)cc1 | – | – | – | – | – | – | · | · | ·
CC1(C)CC(=O)C(Sc2ccc(Br)cc2)=C(O)C1 | – | – | – | 73.0[inhibitor] | – | – | – | – | –
O=C1c2ccccc2-c2onc3ccc(NCCCn4ccnc4)c1c23 | 28[inhibitor] | 69 | – | 33[inhibitor] | – | – | – | – | 42
COc1cc2c(cc1NC(=O)Nc1ccc(C)cc1)oc1ccccc12 | 141 | – | 24 | – | – | – | – | – | –
Nc1cccc(NC(=O)c2cccs2)c1 | – | – | – | – | – | – | · | · | ·
CCOC(=O)c1ccccc1-n1c(C)cc(C2N=C(N)Nc3nc4ccccc4n32)c1C (stereo not drawn) | 146.0 | – | – | – | – | – | – | – | –
CCOc1ccc(C(=O)SC2=NCCS2)cc1 | – | – | – | – | – | – | · | · | ·
COc1ccc(CCC(=O)Nc2nc(-c3ccncc3)cs2)cc1 | – | – | – | – | – | – | · | · | ·
O=C(CS(=O)(=O)c1ccc(Cl)cc1)NCCS(=O)(=O)c1ccc(Cl)cc1 | – | – | – | – | – | – | · | · | ·
COc1ccccc1CNC(=O)C(C)n1nc(C)n2c(cc3occc32)c1=O (stereo not drawn) | – | – | – | – | – | – | · | · | ·
O=C(O)C1C2C=CC(C2)C1C(=O)Nc1ccc2c(c1)OCCO2 (stereo not drawn) | – | – | – | – | – | – | · | · | ·
